From ChEMBL document CHEMBL1127833, “Structure determination, pharmacological evaluation, and structure-activity studies of a new cyclic peptide substance P antagonist containing the new amino acid 3-prenyl-beta-hydroxytyrosine, isolated from Aspergillus flavipes” (J Med Chem, 1994)

Columns and labels:
[1] = target: T1, Substance-K receptor (Homo sapiens, UniProt P21452); assay: Displacement of [125I]-NKA substance P binding to human urinary bladder membrane protein (NK2)
T1 sequence (P21452 whole entry): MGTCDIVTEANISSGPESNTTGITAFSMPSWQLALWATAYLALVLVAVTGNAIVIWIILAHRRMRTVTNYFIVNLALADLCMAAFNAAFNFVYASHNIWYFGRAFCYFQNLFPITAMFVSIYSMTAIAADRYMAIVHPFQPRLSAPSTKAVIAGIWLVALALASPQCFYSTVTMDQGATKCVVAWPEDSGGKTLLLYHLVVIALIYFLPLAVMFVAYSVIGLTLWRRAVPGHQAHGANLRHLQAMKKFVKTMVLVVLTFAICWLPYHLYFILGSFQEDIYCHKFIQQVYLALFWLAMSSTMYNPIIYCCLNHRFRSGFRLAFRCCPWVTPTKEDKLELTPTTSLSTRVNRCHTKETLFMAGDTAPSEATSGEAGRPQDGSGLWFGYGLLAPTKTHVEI
How it was run: (§1)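 Radioligand displacement at NK1 or NK2 sites, with Ki values averaged over two to eight determinations.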

[2] = target: Substance-P receptor (Homo sapiens, UniProt P25103); assay: Displacement of [125I]- substance P binding to human astrocytoma cells (NK1); how it was run: as §1
Sequence of Substance-P receptor (P25103 whole entry): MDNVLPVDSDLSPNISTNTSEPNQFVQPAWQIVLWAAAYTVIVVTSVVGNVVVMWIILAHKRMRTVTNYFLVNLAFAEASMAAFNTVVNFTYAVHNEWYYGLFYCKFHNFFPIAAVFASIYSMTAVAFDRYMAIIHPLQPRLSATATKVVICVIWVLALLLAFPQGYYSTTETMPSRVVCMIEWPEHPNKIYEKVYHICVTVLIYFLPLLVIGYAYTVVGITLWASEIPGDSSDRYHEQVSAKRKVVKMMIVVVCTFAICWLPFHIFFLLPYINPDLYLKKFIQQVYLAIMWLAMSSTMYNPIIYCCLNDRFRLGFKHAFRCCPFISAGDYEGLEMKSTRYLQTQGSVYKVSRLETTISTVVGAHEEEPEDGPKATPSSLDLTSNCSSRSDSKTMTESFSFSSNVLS

[3] = species on record: Cavia porcellus; assay: substance P induced guinea pig ileum
[4] = Functional antagonism by the ability to inhibit substance P induced 45 [Ca2+] efflux in human astrocytoma cells; format: cell-based
How it was run: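 Human astrocytoma cells stimulated with 3 nM substance P; the antagonist's inhibition of 45Ca2+ efflux was measured. Efflux seen without SP and antagonist was subtracted. Mean ± SEM from at least three experiments.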

| Ki [1] [µM] | Ki [2] [µM] | pA2 [3] | IC50 [4] [µM] | Structure (SMILES) |
| --- | --- | --- | --- | --- |
| 27 | 48 | – | – | CC(C)[C@@H]1NC(=O)CNC(=O)[C@@H]2CCCN2C(=O)[C@@H](Cc2c[nH]c3ccccc23)NC(=O)CNC(=O)[C@H](Cc2ccc(OC(C)(C)C)cc2)NC(=O)CNC1=O |
| 73 | 72 | – | – | COc1ccc(CC2NC(=O)CNC(=O)[C@H](C(C)C)NC(=O)CNC(=O)[C@@H]3CCCN3C(=O)[C@@H](Cc3c[nH]c4ccccc34)NC(=O)CNC2=O)cc1 (stereo partly drawn) |
| 3.8 | 8 | 5.23 | – | CC(C)=CCc1cc(C(O)C2NC(=O)CNC(=O)[C@H](C(C)C)NC(=O)CNC(=O)[C@@H]3CCCN3C(=O)[C@@H](Cc3c[nH]c4ccccc34)NC(=O)CNC2=O)ccc1O (stereo partly drawn) |
| 31 | 93 | – | – | CC(C)[C@@H]1NC(=O)CNC(=O)[C@@H]2CCCN2C(=O)C(Cc2c[nH]c3ccccc23)NC(=O)CNC(=O)[C@H](Cc2ccc(OC(C)(C)C)cc2)NC(=O)CNC1=O (single isomer, unassigned) |
| 33 | 18 | – | – | COc1ccc(C(O)C2NC(=O)CNC(=O)[C@H](C(C)C)NC(=O)CNC(=O)[C@@H]3CCCN3C(=O)[C@@H](Cc3c[nH]c4ccccc34)NC(=O)CNC2=O)cc1 (stereo partly drawn) |
| > 100 | > 100 | – | – | CC(C)[C@@H]1NC(=O)CNC(=O)[C@@H]2CCCN2C(=O)[C@@H](Cc2c[nH]c3ccccc23)NC(=O)CNC(=O)[C@H](Cc2ccc(O)cc2)NC(=O)CNC1=O |
| 1.6 | 0.12 | – | 0.43 | COc1ccc(C(O)C2NC(=O)CNC(=O)[C@H](C(C)C)NC(=O)CNC(=O)[C@@H]3CCCN3C(=O)[C@@H](Cc3c[nH]c4ccccc34)NC(=O)CNC2=O)cc1CC=C(C)C (stereo partly drawn) |
| > 100 | > 100 | – | – | CC(C)[C@@H]1NC(=O)CNC(=O)[C@@H]2CCCN2C(=O)[C@@H](Cc2c[nH]c3ccccc23)NC(=O)CNC(=O)C(C(O)c2ccc(O)cc2)NC(=O)CNC1=O (stereo partly drawn) |
